Screening data as filed in PubChem BioAssay.
Compounds with a hit are over-represented: about 1.9% of the library has one in this group of screens.
PglD inh = inhibitors of Campylobacter jejuni PglD acetyltransferase | purified PglD enzyme, DTNB colorimetric CoA detection | inhibition, % at 12.5 µM | actives 0.098% (n = 360,000); in the data active = inhibition above about 16%, passing the limit was not always enough
RAD52 anneal inh = RAD52 (human) annealing inhibition; P43351; recombinant RAD52 DNA annealing, FRET fluorescence; inhibition, % at 18.7 µM; actives 0.46% (n = 360,000); AID 651710;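 active = every replicate showing at least 50% inhibition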
Target sequence (P43351 whole entry, looked up): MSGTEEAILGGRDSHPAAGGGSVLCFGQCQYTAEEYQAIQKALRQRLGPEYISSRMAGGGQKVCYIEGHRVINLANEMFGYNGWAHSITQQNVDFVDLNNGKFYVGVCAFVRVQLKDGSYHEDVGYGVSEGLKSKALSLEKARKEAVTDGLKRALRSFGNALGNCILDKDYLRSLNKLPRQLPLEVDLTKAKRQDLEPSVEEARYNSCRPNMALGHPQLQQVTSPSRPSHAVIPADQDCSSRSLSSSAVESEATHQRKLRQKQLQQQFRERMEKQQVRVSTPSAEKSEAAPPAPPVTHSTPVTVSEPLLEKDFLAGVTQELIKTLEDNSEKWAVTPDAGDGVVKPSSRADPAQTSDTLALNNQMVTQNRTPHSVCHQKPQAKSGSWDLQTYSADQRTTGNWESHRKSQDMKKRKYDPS
rRNA inh HTS = inhibitors of bacterial rRNA selective over humanized ribosomes; E. coli WT GFP vs humanized-ribosome RFP mutants, fluorescence, 24 h; hits give low values; DMSO median 0, no signal -100; GFP signal change (wild-type ribosome), % (concentration not given with the values); actives 1.6% (n = 350,000); AID 720706;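 active = significant combined selectivity score with lowered wild-type GFP, culture density cut under 30%, mutant RFP and density less affected; inactive = any of these conditions unmet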
RAD54 branch = RAD54 (human) branch migration inhibition; Q92698; RAD54 Holliday junction branch migration, FAM/BHQ fluorescence; inhibition, % at 10.4 µM; actives 0.14% (n = 360,000); AID 602329;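 active = mean normalized replicate activity at least 40 and at least half of replicates scoring 40 or more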;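 also: 0% = median of neutral control wells and 100% = median of positive control wells; inhibitors cause a drop in the FAM fluorescence signal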
Cneo AK release = Cryptococcus neoformans lysis via adenylate kinase release | actives 0.2% (n = 360,000) | lysis activity, % at 15 µM | C. neoformans lysis, adenylate kinase release luminescence, 4 h; normalised: neutral wells 0, clomiphene wells 100;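 active = mean lysis activity across replicates of at least 80%, whatever share of replicates individually reach that level; inactive = mean lysis activity below 80%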
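Assay system: C. neoformans cells. Amount: yeast cell density of 5 × 10^6 cells/mL. Technique: AK luminescence. Buffer or medium: YPD. Times: static 4 h at 37 °C with compound, 1 h detection. Dosing: single-point compound dose. Read-out: lysis from increased AK signal.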
The depositor's hits bear a star; nt = no result given.

SMILES	PglD inh	RAD52 anneal inh	rRNA inh HTS	RAD54 branch	Cneo AK release
COc1ccccc1-c1ccc([C@H]2[C@@H](C#N)N(C(=O)C3CC3)[C@@H]2CO)cc1	2	-24	2	4	87*
OC1CCN(c2c3c(nc4cc(-c5cccc(F)c5)nn24)CCCC3)CC1	4	-9	-19*	-1	-1
CNC[C@H]1Oc2ccc(NC(=O)C3CCCCC3)cc2CC(=O)N([C@@H](C)CO)C[C@@H]1C	2	3	-2	4	0
CC(C)CCNc1c(-c2cccs2)nc2ccccn12	nt	10	-26*	nt	nt
O=C(C[C@H]1C=C[C@H](NC(=O)Cc2cccnc2)[C@H](CO)O1)Nc1ccc(-c2ccccc2)cc1	nt	11	-9	nt	nt
COc1ccc2c(c1)N(C)/C(=C/c1cccc[n+]1C)S2	-4	24	49	51*	-2
Cc1noc(C)c1NC(=O)Nc1ccc2c(c1)C(=O)N([C@H](C)CO)C[C@@H](C)[C@H](CN(C)C(=O)Nc1ccc(F)cc1)OCCCC[C@@H](C)O2	-4	9	-3	2	99*
CC(=O)c1cccc(Nc2nc(-c3ccccc3)nc3ccccc23)c1	-1	-25	17	0	1
O=C(NCCc1ccccc1)[C@@H]1[C@@H](CO)[C@@H]2Cn3c(cccc3=O)[C@H]1N2C(=O)C1CC1	-3	7	-2	3	-4
C[C@]12c3[nH]c4ccc(Cl)cc4c3CCN1C(=O)[C@@H](CC(=O)NCc1ccco1)C[C@@H]2C(=O)N1CCOCC1	0	-16	-23*	4	2
CCOc1ccc(Cl)cc1CSc1ncn[nH]1	nt	-9	-22*	4	14
Fc1ccc(Cn2cc(C(=S)N3CCOCC3)c3ccccc32)cc1	1	-17	-26*	nt	20
O=C(c1ccccc1)c1coc2ccc(O)c(Cl)c12	-4	-2	-45*	3	-2
COc1ccc(NC(=O)c2noc(C(C)C)c2[N+](=O)[O-])cc1	4	-10	13	-1	84*
COc1cccc(-c2csc(NC(=O)Nc3ccccc3)n2)c1	-2	-10	-28*	-3	5
COc1ccc(OCc2cc(C(=O)N3CCN(C4CCCC4)CC3)no2)c(Cl)c1	2	-8	-29*	-12	-2
O=C(CC1C(=O)NCCN1C(=O)Nc1ccc(F)cc1)Nc1cc(Cl)ccc1Cl (configuration not stated)	1	-6	-28	-2	0
CO[C@H]1CN(C)C(=O)c2cc(NS(=O)(=O)c3ccc(C)cc3)ccc2OC[C@@H](C)N(C(=O)NC(C)C)C[C@@H]1C	1	-4	-1	5	97*
CCCN(C)C[C@H]1Oc2cc(-c3ccc(C)cc3)ccc2S(=O)(=O)N([C@@H](C)CO)C[C@H]1C	1	10	-4	-4	0
CC(CCc1ccccc1)NC(=O)CN(C)Cc1ccccc1F (configuration not stated)	-1	-13	-29*	3	5
CCCN1[C@@H]2Cn3c(ccc(-c4ccccc4F)c3=O)[C@H]1[C@@H](C(=O)NCCOC)[C@@H]2CO	-1	3	0	3	4
O=C(O)C[C@@H]1CC[C@@H]2[C@H](COC[C@H](O)CN2S(=O)(=O)c2ccc(F)cc2)O1	-2	5	5	1	83*
C/C=C/c1cnc2c(c1)C(=O)N([C@H](C)CO)C[C@@H](C)[C@H](CN(C)C(=O)C1CCOCC1)O2	8	9	2	-3	-6
C/C(=N\NC(=O)COc1ccccc1-c1ccccc1)c1cccnc1	nt	-15	-40*	nt	nt
CC(C)NC(=O)N1CCCCN2[C@H](CO)[C@@H](c3ccc(C#Cc4ccccc4)cc3)[C@@H]2C1	-4	nt	-57	4	3
SMILES	PglD inh	RAD52 anneal inh	rRNA inh HTS	RAD54 branch	Cneo AK release
COc1ccc(-c2ccc3c(c2)[C@H]2[C@H](CCN2S(=O)(=O)c2ccc(F)cc2)[C@H](CO)N3C)cc1	nt	-4	-1	nt	nt
C[C@H](CO)N1C[C@H](C)[C@H](CN(C)CC2CCCCC2)OCCCC[C@H](C)Oc2ccc(NS(=O)(=O)c3cn(C)cn3)cc2C1=O	3	2	2	-1	-3
Cn1c2ccc(F)cc2c2nnc(SCCN3CCCCC3)nc21	nt	8	-4	nt	nt
Cn1c(/C=C/c2ccccc2)nc2ccccc21	nt	1	-24*	nt	nt
COC(=O)[C@]1(C)N[C@H](CN(C)S(=O)(=O)c2ccc(F)cc2)[C@@H]2C(=O)N(Cc3ccccc3)C(=O)[C@@H]21	1	-11	-1	-6	3
ClC1(Cl)CC1CSc1nc2ccccc2[nH]1 (configuration not stated)	nt	-6	-28*	nt	nt
C[C@@H]1CCCCO[C@@H](CN(C)S(=O)(=O)c2cccs2)[C@@H](C)CN([C@@H](C)CO)C(=O)c2cc(NS(=O)(=O)c3cn(C)cn3)ccc2O1	3	111*	6	2	0
COCCCNC(=O)[C@]1(Cc2ccccc2N=[N+]=[N-])N=C(c2ccc(OCCCO)cc2)O[C@@H]1c1ccccc1	4	3	nt	-21	-3
Cc1ccc(Cc2c(-c3ccc(C)cc3)nc3ccc(Cl)cn23)cc1	0	-55	-10	-2	-1
COC(=O)c1ccccc1N=Nc1c(C)n[nH]c1C	nt	-15	-7	nt	nt
CCN1CCN(Cc2ccc(NC(=O)c3ccc(C)c(NC(=O)c4nccn4C)c3)cc2C(F)(F)F)CC1	3	6	-7	3	0
CC(=O)c1ccc(NC(=O)c2ccc(C)c(Br)c2)cc1	nt	-15	0	nt	nt
O=c1cc(O)c(-c2ccc(Cl)c(Cl)c2)c(Cl)[nH]1	-3	-32	-27*	-2	-1
COC(=O)C[C@@H]1CC[C@H]2[C@H](COc3ccc(NC(=O)C4CCOCC4)cc3C(=O)N2C)O1	nt	nt	-11	nt	nt
O=C1O[C@@H](c2ccccc2)[C@@H](c2ccccc2)N2[C@@H](c3ccc(O)cc3)[C@]3(C(=O)Nc4ccc(C#CC5(O)CCCCCC5)cc43)[C@@H](C(=O)N3CCCCCCC3)[C@H]12	-1	-1	nt	0	-5
C[C@@H]1CN([C@@H](C)CO)C(=O)c2cc(NC(=O)Nc3ccccc3)ccc2O[C@@H](C)CCCCO[C@@H]1CN(C)C(=O)CCCN(C)C	-1	27	1	-1	6
O=C(C[C@@H]1C[C@@H]2c3cc(NS(=O)(=O)c4ccc(F)cc4)ccc3O[C@@H]2[C@H](CO)O1)NCc1ccncc1	1	-5	2	-6	5
CCc1cccc(NC(=O)CN(c2ccc(C)cc2)S(=O)(=O)c2c(C)noc2C)c1	3	-12	-31*	-10	-9
Cc1ccc(C(=O)Nc2cccc(-c3cn4ccccc4n3)c2)cc1	nt	-18	-29*	nt	nt
CC(C)NC(=O)N(C)C[C@@H]1Oc2ccc(NC(=O)Nc3ccc4c(c3)OCO4)cc2C(=O)N([C@@H](C)CO)C[C@@H]1C	-3	11	5	-9	-4
O=C(COC(=O)c1cccc(NS(=O)(=O)c2ccc(F)c(F)c2)c1)NC(=O)NC1CCCC1	nt	6	-36*	nt	nt
